Reference: ChEMBL document CHEMBL1124611, “Synthesis and antitubercular activity of N-(2-naphthyl)glycine hydrazide analogues” (J Med Chem, 1989)

Experiments:
Format in all cases: functional, organism-based
[1] = system: Mycobacterium tuberculosis; test: Ability to inhibit 100%growth against Mycobacterium tuberculosis H37Rv in Youman's medium
In short: (§1)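 M. tuberculosis H37Rv was kept on Petrik's solid medium. A 3-mm loopful of a 14-day culture grown in Youman's medium was floated on 5.0 mL of Youman's (nonprotein) medium holding a range of compound concentrations diluted from stocks. Controls held medium or ethylene glycol. Tubes were sealed with paraffin and held at 37 °C. Growth was compared with controls weekly and scored at 21 days, in triplicate.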

[2] = system: Mycobacterium tuberculosis; test: Ability to inhibit 100%growth against Mycobacterium tuberculosis H37Rv in Youman's medium with 10% bovine serum
In short: (§2)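 H37Rv from a 14-day Youman's culture was inoculated as a loopful floated on Youman's medium with 10% (v/v) freshly prepared bovine serum. The medium held a range of compound concentrations. Controls held medium or ethylene glycol. Tubes were sealed and held at 37 °C. Growth was compared with controls and scored at 21 days.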

[3] = system: Mycobacterium tuberculosis; test: Ability to inhibit partial growth (50+/-10%) against Mycobacterium tuberculosis H37Rv in Youman's medium; in short: as §1
[4] = system: Mycobacterium tuberculosis; test: Ability to inhibit partial growth (50+/-10%) against Mycobacterium tuberculosis H37Rv in Youman's medium with 10% bovine serum; in short: as §2
[5] = system: Mycobacterium tuberculosis; test: Ability to inhibit 100%growth against Mycobacterium tuberculosis strain no: 22443 in Youman's medium.
In short: (§3)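 Clinical isolates (INH-resistant nos. 22443 and 312; streptomycin-resistant no. 14029) were kept on Lowenstein-Jensen or Petrik's medium, then moved to Youman's medium. 14-day cultures were inoculated into tubes holding a range of compound concentrations in Youman's medium. Controls held medium, ethylene glycol, INH and streptomycin. Tubes were sealed with paraffin and held at 37 °C for 4 weeks. Growth was compared with controls weekly and scored at 28 days, in triplicate.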

[6] = system: Mycobacterium tuberculosis; test: Ability to inhibit 100%growth against Mycobacterium tuberculosis strain no: 312 in Youman's medium.; in short: as §3
[7] = system: Mycobacterium tuberculosis; test: Ability to inhibit partial growth (50+/-10%) against Mycobacterium tuberculosis strain no: 22443 in Youman's medium; in short: as §3
[8] = system: Mycobacterium tuberculosis; test: Ability to inhibit partial growth (50+/-10%) against Mycobacterium tuberculosis strain no: 312 in Youman's medium; in short: as §3
[9] = system: Mycobacterium tuberculosis; test: Ability to inhibit 100% growth against Mycobacterium tuberculosis strain no :14029; in short: as §3
[10] = system: Mycobacterium tuberculosis; test: Ability to inhibit partial growth (50+/-10%) against Mycobacterium tuberculosis strain no: 14029 in Youman's medium; in short: as §3

SMILES | Concentration [1] [µg/mL] | Concentration [2] [µg/mL] | Concentration [3] [µg/mL] | Concentration [4] [µg/mL] | Concentration [5] [µg/mL] | Concentration [6] [µg/mL] | Concentration [7] [µg/mL] | Concentration [8] [µg/mL] | Concentration [9] [µg/mL] | Concentration [10] [µg/mL]
COc1ccc2cc(NC(C)C(=O)NN)ccc2c1 (stereo unspecified) | 50 | 100 | 10 | 50 |  |  |  |  |  | 
NNC(=O)CNc1ccc2ncccc2c1 | 100 | 100 | 25 | 50 |  |  |  |  |  | 
CC(CC(=O)NN)Nc1ccc2ncccc2c1 (stereo unspecified) | 100 | 150 | 50 | 100 |  |  |  |  |  | 
NNC(=O)c1ccncc1 | 1 | 1 | 0.1 | 0.5 | 150 | 100 | 100 | 50 |  | 
NNC(=O)CNc1ccc2ccccc2c1 | 1 | 50 | 0.5 | 10 |  |  |  |  |  | 
CC(CC(=O)NN)Nc1ccc2ccccc2c1 (stereo unspecified) | 10 | 100 | 5 | 50 |  |  |  |  |  | 
COc1ccc2cc(NCC(=O)NN)ccc2c1 | 10 | 50 | 5 | 10 |  |  |  |  |  | 
O=C(O)CNc1ccc2ncccc2c1 | 100 | 100 | 10 | 50 |  |  |  |  |  | 
O=C(O)CNc1ccc2ccccc2c1 | 1000 |  | 100 |  |  |  |  |  |  | 
CN(CC(=O)N/N=C/c1ccncc1)c1ccc2ccccc2c1 | 10 | 100 | 1 | 10 |  |  |  |  |  | 
CN(CC(=O)NN)c1ccc2ccccc2c1 | 10 | 50 | 2 | 10 |  |  |  |  |  | 
CN[C@@H]1[C@H](O[C@H]2[C@H](O[C@H]3[C@H](O)[C@@H](O)[C@H](N=C(N)N)[C@@H](O)[C@@H]3N=C(N)N)O[C@@H](C)[C@]2(O)C=O)O[C@@H](CO)[C@H](O)[C@H]1O |  |  |  |  |  |  |  |  | 2500 | 1000
O=C(CNc1ccc2ccccc2c1)N/N=C/c1ccncc1 | 1 | 100 | 0.5 | 10 |  |  |  |  |  | 
CC(Nc1ccc2ccccc2c1)C(=O)NN (stereo unspecified) | 1 | 50 | 0.5 | 10 |  |  |  |  |  | 
